# According to ChEMBL document CHEMBL1157864, “Synthesis of some novel 2-substituted-5-[isopropylthiazole] clubbed 1,2,4-triazole and 1,3,4-oxadiazoles as potential antimicrobial and antitubercular agents” (Eur J Med Chem, 2010):
# How the values were obtained:
# Aspergillus niger = assay: Antimicrobial activity against Aspergillus niger ATCC 6275 after 24 hrs by broth microdilution assay; format: functional; details: ATCC 6275, 24 h
# Method in brief: (§1)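 Broth dilution MIC. Stock is 10 mg compound in 1 mL DMSO, serially diluted in Mueller–Hinton broth for bacteria or Sabouraud liquid medium for yeasts and mould. Tubes are inoculated at 10⁵ cfu/mL and incubated at 37 °C for 24 h. Controls are medium alone and medium with DMSO at matching dilutions. MIC is the lowest concentration giving complete growth inhibition.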
# Klebsiella pneumoniae = assay: Antimicrobial activity against Klebsiella pneumoniae ATCC 10031 after 24 hrs by broth microdilution assay; format: functional; details: ATCC 10031, 24 h; method in brief: as §1
# Escherichia coli = assay: Antimicrobial activity against Escherichia coli ATCC 10536 after 24 hrs by broth microdilution assay; format: functional; details: ATCC 10536, 24 h; method in brief: as §1
# Saccharomyces cerevisiae = assay: Antimicrobial activity against Saccharomyces cerevisiae ATCC 9763 after 24 hrs by broth microdilution assay; format: functional; details: ATCC 9763, 24 h; method in brief: as §1
# [1] = system: Mycobacterium tuberculosis; assay: Antimycobacterial activity against Mycobacterium tuberculosis H37Rv after 21 days by broth dilution assay; format: functional; details: 504 h
# Method in brief: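 Middlebrook 7H9 broth with 10% albumin-dextrose-catalase and 0.2% glycerol; frozen culture thawed, diluted to 10⁵ cfu/mL and used as inoculum. Compounds taken up in DMSO and diluted twice in broth, 1.3% DMSO final. Incubated at 37 °C. Growth judged by eye against drug-free and inoculum-free controls and isoniazid. MIC is the lowest concentration inhibiting ≥99% of the starting population.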
# Enterococcus faecalis = assay: Antimicrobial activity against Streptococcus faecalis ATCC 14506 after 24 hrs by broth microdilution assay; format: functional; details: ATCC 14506, 24 h; method in brief: as §1
# Bacillus subtilis = assay: Antimicrobial activity against Bacillus subtilis ATCC 60511 after 24 hrs by broth microdilution assay; format: functional; details: ATCC 60511, 24 h; method in brief: as §1
# A549 = assay: Cytotoxicity against human A549 cells at 250 uM; format: cell-based; details: a549, 250 µM
# Method in brief: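 A549 lung adenocarcinoma cells are grown with fetal bovine serum. Compounds are taken from 10 mM DMSO stocks stored at −20 °C and diluted in culture medium, with treatments at 50–250 µM. Viability is read by MTT assay against untreated cells and a DMSO vehicle control.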
# Pseudomonas aeruginosa = assay: Antimicrobial activity against Pseudomonas aeruginosa ATCC 10145 after 24 hrs by broth microdilution assay; format: functional; details: ATCC 10145, 24 h; method in brief: as §1
# Candida tropicalis = assay: Antimicrobial activity against Candida tropicalis ATCC 1369 after 24 hrs by broth microdilution assay; format: functional; details: ATCC 1369, 24 h; method in brief: as §1
# Staphylococcus aureus = assay: Antimicrobial activity against Staphylococcus aureus ATCC 11632 after 24 hrs by broth microdilution assay; format: functional; details: ATCC 11632, 24 h; method in brief: as §1
Compound,MIC (Aspergillus niger) [mg/L],MIC (Klebsiella pneumoniae) [mg/L],MIC (Escherichia coli) [mg/L],MIC (Saccharomyces cerevisiae) [mg/L],MIC [1] [mg/L],MIC (Enterococcus faecalis) [mg/L],MIC (Bacillus subtilis) [mg/L],Activity (A549),MIC (Pseudomonas aeruginosa) [mg/L],MIC (Candida tropicalis) [mg/L],MIC (Staphylococcus aureus) [mg/L]
CC(C)c1csc(-c2nnc(-c3ccc([N+](=O)[O-])cc3)o2)n1,31.2,62.5,125,16,62.5,31.2,31.2,50%,31.2,16,16
Cc1ccc(-c2nnc(-c3nc(C(C)C)cs3)o2)cc1,31.2,125,62.5,62.5,16,16,31.2,–,125,125,31.2
CC(=O)N1N=C(c2nc(C(C)C)cs2)OC1(C)C,62.5,125,125,62.5,125,125,125,–,125,62.5,62.5
CC(=O)N1N=C(c2nc(C(C)C)cs2)OC1(C)c1ccccc1 (centres undefined),62.5,62.5,62.5,125,62.5,31.2,62.5,–,31.2,31.2,31.2
CC(=O)N1N=C(c2nc(C(C)C)cs2)OC1(C)c1ccc(O)cc1 (centres undefined),125,16,16,31.2,62.5,31.2,31.2,–,62.5,31.2,16
COc1ccc(C2(C)OC(c3nc(C(C)C)cs3)=NN2C(C)=O)cc1 (centres undefined),8,125,125,4,62.5,125,31.2,–,125,8,31.2
CC(=O)N1N=C(c2nc(C(C)C)cs2)OC1(C)c1ccc(Cl)cc1 (centres undefined),62.5,8,8,62.5,16,62.5,31.2,Toxic,8,31.2,16
CC(=O)N1N=C(c2nc(C(C)C)cs2)OC1(C)c1ccc([N+](=O)[O-])cc1 (centres undefined),31.2,62.5,16,31.2,125,62.5,62.5,–,31.2,62.5,31.2
CC(C)c1csc(-c2nnc(-c3ccccc3)o2)n1,125,250,125,62.5,31.2,16,62.5,–,62.5,125,31.2
CC(C)c1csc(-c2nnc(-c3ccc(Cl)cc3)o2)n1,62.5,125,125,62.5,4,8,4,–,125,125,8
CC(=O)N1N=C(c2nc(C(C)C)cs2)OC1(C)c1ccc(Br)cc1 (centres undefined),31.2,16,62.5,31.2,125,16,31.2,–,16,31.2,16
CC(=O)N1N=C(c2nc(C(C)C)cs2)OC1(C)c1ccc(C)cc1 (centres undefined),31.2,31.2,16,16,31.2,125,16,–,125,31.2,125
CC(C)c1csc(-c2nnc(-c3ccc(O)cc3)o2)n1,125,62.5,62.5,62.5,125,62.5,31.2,–,62.5,125,62.5
Cc1ccc(/C=N/n2c(S)nnc2-c2nc(C(C)C)cs2)cc1,16,125,125,31.2,32.5,125,31.2,50%,31.2,31.2,31.2
CC(C)c1csc(-c2nnc(S)n2/N=C/c2ccccc2Cl)n1,16,8,62.5,31.2,4,8,4,50%,16,31.2,31.2
